{"data": "Measured values of several laboratories", "target": "Serine/threonine-protein kinase 26 (STK26, Homo sapiens, UniProt Q9P289)", "note": "Each line is one published result; the experiments were not run side by side."}
{"SMILES": "COc1cc(-c2cc(-c3ccc(N4CCNCC4)cc3)cnc2N)cc(OC)c1OC", "read-out": "enzyme activity", "mode": "inhibitor", "tested at": "1 µM", "quantity": "inhibition", "value": "1%"}
{"SMILES": "O=C(NS(=O)(=O)c1ccc(NCC2CCOCC2)c([N+](=O)[O-])c1)c1ccc(N2CCN(Cc3ccc(C(F)(F)F)cc3-c3ccc(Cl)cc3)CC2)cc1Oc1cnc2[nH]ccc2c1", "read-out": "cell-free assay", "technique": "competition with immobilised ligand", "tested at": "1 µM", "quantity": "remaining binding", "value": "72%"}
{"SMILES": "Cn1c2c(c3ccccc31)C(C#N)C(C)(C)NC2=O (stereo not drawn)", "read-out": "thermal stability", "technique": "DSF", "tested at": "10 µM", "quantity": "ΔTm", "value": "1.9 °C"}
{"SMILES": "FC(F)(F)Oc1cccc(-c2cnc3ccc(-c4ccncc4)nn23)c1", "read-out": "enzyme activity", "mode": "inhibitor", "technique": "radiometric", "tested at": "5 µM", "quantity": "activity vs control", "value": "87%"}
{"SMILES": "Cc1cnc(NC2CCOCC2)nc1-n1cnc(C(=O)NC(CN)c2cc(F)cc(Cl)c2)c1 (stereo not drawn)", "read-out": "enzyme activity", "mode": "inhibitor", "technique": "radiometric", "tested at": "1 µM", "quantity": "remaining activity", "value": "109%"}
{"SMILES": "Nc1nc(NC2CCCCC2)sc1C(=O)c1ccccc1", "read-out": "enzyme activity", "mode": "inhibitor", "tested at": "10 µM", "quantity": "remaining activity", "value": "76%"}
{"SMILES": "COc1cccc2c(NCc3ccccc3)nc(-n3c(N)nc4ccccc43)nc12", "read-out": "target engagement in cells", "mode": "inhibitor", "technique": "chemoproteomics", "tested at": "20 mM", "quantity": "inhibition", "value": "31.1%"}
{"SMILES": "Cn1c2c(c3ccc(Cl)c(Cl)c31)C(C#N)C1(CCNCC1)NC2=O (racemic)", "read-out": "thermal stability", "technique": "DSF", "tested at": "10 µM", "quantity": "ΔTm", "value": "-0.5 °C"}
{"SMILES": "FC(F)c1nc2ccccc2n1-c1nc(N2CCOCC2)nc(N2CCOCC2)n1", "read-out": "enzyme activity", "mode": "inhibitor", "tested at": "10 µM", "quantity": "remaining activity", "value": "88%"}
{"SMILES": "CC(=O)N1CCC(c2ccc(C(=O)NC(=N)N)cc2C(F)(F)F)CC1", "read-out": "cell-free assay", "technique": "competition with immobilised ligand", "tested at": "1 µM", "quantity": "remaining binding", "value": "97%"}
{"SMILES": "CN(CCCC(F)(F)F)c1nccc(-c2cnn3ncccc23)n1", "read-out": "cell-free assay", "tested at": "1 µM", "quantity": "remaining signal", "value": "100%"}
{"SMILES": "COc1cc2ncnc(Nc3ccc(Oc4ccccc4)c(C)c3C)c2cc1OC", "read-out": "enzyme activity", "mode": "inhibitor", "tested at": "1 µM", "quantity": "inhibition", "value": "21%"}
{"SMILES": "Oc1ccc(-c2nc(-c3ccncc3)c(-c3ccc(F)cc3)[nH]2)cc1", "read-out": "cell-free assay", "tested at": "0.5 µM", "quantity": "remaining signal", "value": "101%"}
{"SMILES": "N[C@H]1CCN(c2nccc(-c3cnn4ncccc34)n2)C1", "read-out": "cell-free assay", "tested at": "1 µM", "quantity": "remaining signal", "value": "71%"}
{"SMILES": "CN1CCC2(CC1)NC(=O)c1c(c3ccc(Cl)c(Cl)c3n1C)C2C#N (racemic)", "read-out": "thermal stability", "technique": "DSF", "tested at": "10 µM", "quantity": "ΔTm", "value": "1.7 °C"}
{"SMILES": "CS(=O)(=O)c1cc(C2(NC(=O)c3cncc4c3cnn4-c3ccc(F)cc3)CC2)ccn1", "read-out": "cell-free assay", "technique": "competition with immobilised ligand", "tested at": "1 µM", "quantity": "remaining binding", "value": "97%"}
{"SMILES": "CN(C)C1CCN(CC#Cc2nn(C3CCCC3)c3nc(NCc4ccccc4)ncc23)C1 (stereo not drawn)", "read-out": "enzyme activity", "mode": "inhibitor", "technique": "FRET", "tested at": "0.1 µM", "quantity": "inhibition", "value": "9%"}
{"SMILES": "F[C@@H]1CCN(c2nccc(-c3cnn4ncccc34)n2)C1", "read-out": "cell-free assay", "tested at": "1 µM", "quantity": "remaining signal", "value": "100%"}
{"SMILES": "CC(C)(C)c1nc2c(s1)c1nc(N)ncc1c1ccc(NS(=O)(=O)c3c(F)cccc3F)c(F)c12", "read-out": "enzyme activity", "mode": "inhibitor", "technique": "radiometric", "tested at": "1 µM", "quantity": "remaining activity", "value": "98%"}
{"SMILES": "Cc1cc(NC(=O)c2cccc3cc(-c4cccc5[nH]nc(N)c45)ccc23)ccc1F", "read-out": "enzyme activity", "mode": "inhibitor", "tested at": "0.1 µM", "quantity": "activity vs control", "value": "107%"}
{"SMILES": "N#CC1(c2ccccn2)CCN(Cc2cc(C(=O)N3CCCC3)c(=O)n3ccccc23)CC1", "read-out": "cell-free assay", "technique": "competition with immobilised ligand", "tested at": "1 µM", "quantity": "remaining binding", "value": "100%"}
{"SMILES": "Oc1cccc(-c2nc(N3CCOCC3)c3oc4ncccc4c3n2)c1", "read-out": "enzyme activity", "mode": "inhibitor", "tested at": "10 µM", "quantity": "remaining activity", "value": "114%"}
{"SMILES": "O=C1NC(c2ccccn2)Sc2ccccc21 (stereo not drawn)", "read-out": "cell-free assay", "technique": "competition with immobilised ligand", "tested at": "1 µM", "quantity": "remaining binding", "value": "80%"}
{"SMILES": "COc1cc(Nc2cnc(C#N)c(O[C@H](C)CN(C)C)n2)ncc1-c1cnn(C)c1", "read-out": "enzyme activity", "mode": "inhibitor", "technique": "radiometric", "tested at": "1 µM", "quantity": "remaining activity", "value": "83%"}
{"SMILES": "O=C(Nc1cnn(-c2csc(C(=O)NC3COC3)c2)c1)Nc1ccccc1Cl", "read-out": "enzyme activity", "mode": "inhibitor", "tested at": "5 µM", "quantity": "remaining activity", "value": "98.3%"}
{"SMILES": "Oc1cccc(-c2nc(N3CCOCC3)c3oc4ncccc4c3n2)c1", "read-out": "cell-free assay", "tested at": "0.5 µM", "quantity": "remaining signal", "value": "98.6%"}
{"SMILES": "CN(c1nccc(-c2cnn3ncccc23)n1)C1CC1", "read-out": "cell-free assay", "tested at": "1 µM", "quantity": "remaining signal", "value": "100%"}
{"SMILES": "CC1(C)NC(=O)c2[nH]c3c(Cl)c(Cl)ccc3c2C1C#N (stereo not drawn)", "read-out": "thermal stability", "technique": "DSF", "tested at": "10 µM", "quantity": "ΔTm", "value": "2.4 °C"}
{"SMILES": "O=C(Nc1ccc(Oc2ccc(F)cc2)cc1)N1CCc2ncccc2[C@H]1c1ccc(F)cc1", "read-out": "cell-free assay", "technique": "competition with immobilised ligand", "tested at": "1 µM", "quantity": "remaining binding", "value": "100%"}
{"SMILES": "Nc1ncnc2occ(-c3ccc(NC(=O)Nc4cc(C(F)(F)F)ccc4F)cc3)c12", "read-out": "cell-free assay", "mode": "inhibitor", "tested at": "20 µM", "quantity": "remaining signal", "value": "2.6%"}
{"SMILES": "Cc1noc([C@H]2C[C@@H](c3ccc(C(F)(F)F)cc3)CN(C(=O)N3CCS(=O)(=O)C3)C2)n1", "read-out": "cell-free assay", "technique": "competition with immobilised ligand", "tested at": "1 µM", "quantity": "remaining binding", "value": "74%"}
{"SMILES": "CC1CCCN1c1nccc(-c2cnn3ncccc23)n1 (stereo not drawn)", "read-out": "cell-free assay", "tested at": "1 µM", "quantity": "remaining signal", "value": "100%"}
{"SMILES": "COc1cc(-c2cc(-c3ccc(N4CCNCC4)cc3)cnc2C)cc(OC)c1OC", "read-out": "enzyme activity", "mode": "inhibitor", "tested at": "0.1 µM", "quantity": "inhibition", "value": "9%"}
{"SMILES": "C[C@H](c1ccc(F)cc1)N(Cc1cccc(C(=O)O)c1)C(=O)c1cnc2ccccc2c1", "read-out": "cell-free assay", "technique": "competition with immobilised ligand", "tested at": "1 µM", "quantity": "remaining binding", "value": "79%"}
{"SMILES": "Cc1ccc(NC(=O)c2ccc(C)c(C(F)(F)F)c2)cc1C#Cc1nn(C2CCC(O)CC2)c2ncnc(N)c12 (stereo not drawn)", "read-out": "cell-free assay", "tested at": "10 µM", "quantity": "remaining signal", "value": "73%"}
{"SMILES": "CC(C)(C)C(=O)c1sc(NC2CCCCC2)nc1N", "read-out": "enzyme activity", "mode": "inhibitor", "tested at": "10 µM", "quantity": "remaining activity", "value": "90%"}
{"SMILES": "C[C@H]1CCN(c2nccc(-c3cnn4ncccc34)n2)C1", "read-out": "cell-free assay", "tested at": "1 µM", "quantity": "remaining signal", "value": "73%"}
{"SMILES": "CCCCNc1ncc2c(-c3ccc(F)cc3)nn(C[C@H]3CC[C@H](N)CC3)c2n1", "read-out": "target engagement in cells", "mode": "inhibitor", "technique": "chemoproteomics", "tested at": "20 mM", "quantity": "inhibition", "value": "1.8%"}
{"SMILES": "COc1cc(Cl)c(C(=O)N[C@@H](CN[C@H]2CC[C@@H](N)CC2)Cc2ccc(C#N)cc2)cc1-c1ccc(CN[C@H](C)c2ccc(C)cc2)o1", "read-out": "enzyme activity", "mode": "inhibitor", "tested at": "1 µM", "quantity": "remaining activity", "value": "94%"}
